Test [1] concerns the target T1, rat IDE (Rattus norvegicus, UniProt P35559).
T1 sequence (P35559 1-1019): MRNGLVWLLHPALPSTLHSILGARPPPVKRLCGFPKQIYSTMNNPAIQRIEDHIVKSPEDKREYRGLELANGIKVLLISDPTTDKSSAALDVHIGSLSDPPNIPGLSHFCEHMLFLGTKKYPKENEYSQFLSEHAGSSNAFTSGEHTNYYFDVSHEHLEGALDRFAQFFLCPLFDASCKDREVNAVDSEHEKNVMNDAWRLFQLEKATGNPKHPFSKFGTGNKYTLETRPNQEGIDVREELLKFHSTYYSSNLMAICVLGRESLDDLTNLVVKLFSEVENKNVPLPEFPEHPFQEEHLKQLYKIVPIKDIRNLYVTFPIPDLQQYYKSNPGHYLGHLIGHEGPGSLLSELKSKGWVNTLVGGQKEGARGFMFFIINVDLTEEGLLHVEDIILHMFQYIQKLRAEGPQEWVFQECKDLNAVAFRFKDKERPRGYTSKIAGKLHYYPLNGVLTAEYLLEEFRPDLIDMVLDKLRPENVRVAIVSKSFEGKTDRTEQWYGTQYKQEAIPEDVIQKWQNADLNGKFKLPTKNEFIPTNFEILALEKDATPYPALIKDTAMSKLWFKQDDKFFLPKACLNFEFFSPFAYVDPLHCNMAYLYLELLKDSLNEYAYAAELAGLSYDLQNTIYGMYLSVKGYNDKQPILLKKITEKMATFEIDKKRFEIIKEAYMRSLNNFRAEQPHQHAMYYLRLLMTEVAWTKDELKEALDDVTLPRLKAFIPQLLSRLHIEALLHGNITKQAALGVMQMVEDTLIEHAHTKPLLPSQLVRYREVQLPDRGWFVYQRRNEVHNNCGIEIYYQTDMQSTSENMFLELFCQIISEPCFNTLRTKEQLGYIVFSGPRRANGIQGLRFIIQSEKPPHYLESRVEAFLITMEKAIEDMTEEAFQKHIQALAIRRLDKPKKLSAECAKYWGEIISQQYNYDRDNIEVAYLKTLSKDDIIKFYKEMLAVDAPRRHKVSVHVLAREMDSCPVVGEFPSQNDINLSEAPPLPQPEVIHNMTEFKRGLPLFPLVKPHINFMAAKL
Briefly: Dose-response of rat IDE activation. It is filed as biochemical. Particulars: rat IDE activation, a-factor–based substrate. An outline of the steps:
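Rat IDE (10 µg/mL) in 0.1 M KPi pH 7.6 was preincubated 10 min at 37 °C with activator (up to 1 mM), then mixed 1:1 with a-factor–based fluorogenic substrate (50 µM final). Fluorescence (320 ex) was read over 60 min and rate taken from the 15–30 min window. Baseline was subtracted and rates normalized to trypsin/pronase E full digestion. AC50 came from best-fit curves, or [Max]50 where the curve was not sigmoidal.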

Test [2] has as its target T1, rat IDE. As to the kind of experiment: Native PAGE mobility shift of rat IDE. It is filed as binding. Particulars: ATP 3 mM. An outline of the steps:
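Rat IDE was preincubated 60 min at 37 °C with compound (100 µM) or ATP (3 mM). It was mixed 1:1 with 2× native sample buffer (0.6 M Tris-HCl pH 6.8, 20% glycerol, bromophenol blue), run on 10% native PAGE at 4 °C and silver-stained.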

The target in test [3] is T1, rat IDE. As to the kind of experiment: ATP effect on rat IDE activity and activators. It is filed as biochemical. An outline of the steps: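 Rat IDE (87.7 nM) with 50 µM a-factor–based internally quenched fluorogenic substrate in 50 mM Tris pH 7.5 containing BSA and 1 mM ATP. Compounds were used at optimal levels taken from Tris/BSA dose-response curves. ATP titration (0–10 mM) was also run in 0.1 M KPi pH 7.6 or Tris/BSA. Activity is % of water- or DMSO-treated control, n = 4.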

Regarding `Cc1ccc(C(=O)Nc2ccc(S(=O)(=O)O)c3cc(S(=O)(=O)O)cc(S(=O)(=O)O)c23)cc1NC(=O)c1cccc(NC(=O)Nc2cccc(C(=O)Nc3cc(C(=O)Nc4ccc(S(=O)(=O)O)c5cc(S(=O)(=O)O)cc(S(=O)(=O)O)c45)ccc3C)c2)c1` [suramin, reference compound], the dose-response profile result on rat IDE [1] is recorded as “hormetic response”.
Take `Nc1ncnc2c1ncn2[C@@H]1O[C@H](COP(=O)(O)OP(=O)(O)OP(=O)(O)O)[C@@H](O)[C@H]1O` [ATP, adenosine triphosphate, reference compound]: on rat IDE [2], the “native PAGE mobility shift of IDE” value is “did not observe a mobility shift”. Further, the “ATP-dependent activation of IDE” value on rat IDE [3] (KPi buffer, assay conditions used for HTS) is reported as “not observed”. Moreover, the maximum activating concentration result on rat IDE [3] (Tris/BSA buffering system) is given as “approximately 1 mM”.

The values are drawn from article PMC5901702 (Journal of biomolecular screening, 2012).
